# Measured values pooled from the literature.
# Protocols differ between the studies behind these lines.
# Cell line: SW-620
# Observed: cell growth or viability
Compound,test,conditions,endpoint,result
COc1ccc(C(=O)/C=C/c2ccc3c(c2)OCCO3)cc1S(N)(=O)=O,SRB,10 µM,inhibition,68%
CC(=O)Nc1cccc(-n2c(=O)n(C3CC3)c(=O)c3c(Nc4ccc(I)cc4F)n(C)c(=O)c(C)c32)c1,resazurin,"780 pM, 72 h",viability,71.7%
S=C([S][Au-][P+](CCCCCC[P+]([Au-][S]C(=S)n1cccn1)(c1ccccc1)c1ccccc1)(c1ccccc1)c1ccccc1)n1cccn1,,,GI50,4490 nM
O=C(O)C[C@H](O)C[C@H](O)/C=C/c1c(C2CC2)nc2ccccc2c1-c1ccc(F)cc1,SRB,72 h,IC50,0.54 µg/mL
COc1ccc(C(=O)/C=C/c2c(F)cccc2Cl)cc1S(N)(=O)=O,SRB,48 h,GI50,3600 nM
CC[C@H](C)C(=O)O[C@H]1CCC=C2C=C[C@H](C)[C@H](CC[C@@H]3C[C@@H](O)CC(=O)O3)[C@H]21,SRB,72 h,IC50,0.48 µg/mL
Cc1ccc(Cn2cnc3ccc(/C=C/C(=O)NO)cc3c2=O)cc1,SRB,48 h,IC50,1430 nM
COc1ccc(C(=O)/C=C/c2cccc(Cl)c2Cl)cc1S(N)(=O)=O,SRB,48 h,GI50,1600 nM
COc1cccc2c1C(=O)c1c(O)c3c(c(O)c1C2=O)C[C@@](O)(C(=O)CO)C[C@@H]3O[C@H]1C[C@H](N)[C@H](O)[C@H](C)O1,MTT,48 h,IC50,2.57 µg/mL
O=C(/C=C/c1ccc2ncn(Cc3ccccc3)c(=O)c2c1)NO,SRB,48 h,IC50,1520 nM
COc1ccc(C(=O)/C=C/c2ccccc2Br)cc1S(N)(=O)=O,SRB,48 h,GI50,1800 nM
O=C(/C=C/c1ccc2c(=O)n(Cc3ccc(Cl)cc3)cnc2c1)NO,SRB,48 h,IC50,671 nM
CC(C)C[C@H](NC(=O)[C@H](Cc1ccccc1)NC(=O)c1cnccn1)B(O)O,ATP luminescence,,IC50,9 nM
O=C(/C=C/c1ccc2c(=O)n(Cc3ccccc3)cnc2c1)NO,SRB,48 h,IC50,1130 nM
COc1ccc(C(=O)/C=C/c2cccnc2)cc1S(N)(=O)=O,SRB,10 µM,inhibition,87%
O=C(/C=C/c1ccc2c(=O)n(Cc3ccccc3F)cnc2c1)NO,SRB,48 h,IC50,1770 nM
COc1cccc(Oc2ccccc2NC(=O)CNC(=O)c2cccc3ccccc23)c1,SRB,48 h,GI50,166 nM
